Bioassay records (PubChem)
CHOP inh: CHOP inhibition in unfolded protein response; 3.8% of 220,000 active; inhibition, % at 10 µM; CHO-K1 CHOP-promoter luciferase, tunicamycin-induced, 15-18 h; AID 2732;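 active = compounds that reduced the stress-induced luciferase reporter signal by more than about 70% of percent inhibition, limit read from the data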
EBV gp42 block: blocks Epstein-Barr virus glycoprotein 42 binding; Q1HVG2; Fluorescence polarization binding assay, mP read-out; inhibition, % (tested at 21.74 µM); 0.42% of 220,000 active; in the data active = inhibition above about 50%
Target sequence (Q1HVG2 whole entry, looked up): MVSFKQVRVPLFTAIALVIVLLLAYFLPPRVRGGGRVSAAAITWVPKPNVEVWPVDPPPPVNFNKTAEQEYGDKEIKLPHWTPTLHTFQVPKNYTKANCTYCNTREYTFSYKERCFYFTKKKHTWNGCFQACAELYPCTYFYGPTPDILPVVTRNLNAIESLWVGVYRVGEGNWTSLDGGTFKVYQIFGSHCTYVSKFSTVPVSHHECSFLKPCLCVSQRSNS
NR3A LBD binder: modulates the human NR3A ligand-binding domain | Tm shift relative to glycine control, % at 25 µM | NR3A LBD differential scanning fluorimetry, Tm shift; 0% = protein alone, 100% = glycine-bound protein | 2.5% of 340,000 active;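 active = melting temperature shift of at least 10% of the positive control shift, at one fixed dose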
TbMetRS inhib: Trypanosoma brucei MetRS inhibition; purified T. brucei MetRS, ATP depletion, Kinase-Glo luminescence; inhibition, % at 11.9 µM; 0.4% of 360,000 active;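 active = inhibition above a per-plate cutoff of the control wells' mean inhibition plus 3 SD, cut at about 5.5% in these data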
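Measured by: Kinase-Glo luciferase luminescence reporting remaining unconsumed ATP. Material: purified T. brucei MetRS enzyme. Doses: 11.9 µM compound single dose, 0.9% DMSO. Medium: HEPES buffer containing pyrophosphatase, BSA, spermine, DTT. Times: 15 min preincubation, 2 h reaction, all 25 °C. Reagent: methionine, ATP and bulk E. coli tRNA.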
MPTP block: inhibitors of mitochondrial permeability transition pore. isolated mouse mitochondria, Ca2+ swelling absorbance, 30 min. inhibition, % at 10 µM. 1.4% of 360,000 active. AID 602449;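 active = inhibition of 50% or more, scaled per plate between neutral and stimulator controls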
WT yeast gro inh: growth inhibition of WT yeast, mitochondrial fusion screen. inhibition, % at 10 µM. AID 1362. 2.1% of 190,000 active. mitochondrial fusion phenotypic screen, WT strain; in the data active = inhibition above about 58%; tested in S. cerevisiae
Each line names hits and unclear results; the compound was inactive in the other large screens. Compounds with a hit are over-represented: about 6.4% of the library has one in this group of screens.

Cc1ccc(OCC(=O)NNC(=S)NC(=O)C(C)(C)C)c(Br)c1	CHOP inh 92, WT yeast gro inh 84
CCCCCCOc1ccc(-c2ccc(C#N)cn2)cc1	CHOP inh 74
O=C(NCC(c1cccnc1)N1CCOCC1)c1ccco1 (stereo not given)	WT yeast gro inh 71.2
O=C(NC1CCSC1=O)c1cccc(Cl)c1 (stereo not given)	none
Cc1cc(C)nc(N/N=C/c2cccc(Cl)c2)n1	none
NS(=O)(=O)c1ccc(NC(CNS(=O)(=O)c2ccccc2)c2ccccc2)cc1 (stereo not given)	none
CCCNC(=O)c1ccc(N2CCC3(CC2)CC(c2ccccc2)=NO3)c(NC(=O)c2cccc(C)c2)c1	none (no result: CHOP inh, EBV gp42 block, WT yeast gro inh)
CC(C)/C(=N/Nc1ccccc1[N+](=O)[O-])c1ccccc1	WT yeast gro inh 64
CCCCCCN1CC(O)=C(c2nc3ccccc3[nH]2)C1=N	CHOP inh 83.5
CC(C)c1nc(SCC(=O)N2CCCc3ccccc32)c2c(=O)n(C)c(=O)n(C)c2n1	CHOP inh 88
CCCCCOc1ccc(/C(C)=N/NC2=NCCN2)cc1	none (no result: CHOP inh, EBV gp42 block, WT yeast gro inh)
CCC(C)NS(=O)(=O)c1ccc(NC(=O)C(Sc2ccccc2)c2ccccc2)cc1 (stereo not given)	NR3A LBD binder 13
COc1ccccc1N1CCN(C(CNS(=O)(=O)c2ccc(C)cc2)c2cccnc2)CC1 (stereo not given)	NR3A LBD binder 15.8
Cc1ccc(Cl)c(OC(=O)c2ccc(N3CCOCC3)c([N+](=O)[O-])c2)c1	NR3A LBD binder 22
COc1ccccc1NC(=O)CSc1sc2c(O)cc(=O)[nH]c2c1C#N	none (no result: CHOP inh, EBV gp42 block, WT yeast gro inh)
CC1(C(=O)NCCc2ccccc2)Cc2c(-c3ccc(C(N)=O)cc3)ccnc2O1 (stereo not given)	none (no result: CHOP inh, EBV gp42 block, NR3A LBD binder, WT yeast gro inh)
CCO/C=C1/C(=O)N(CC)c2ccccc21	none
CCOC(=O)c1c(C)[nH]c(C)c1C(=O)COC(=O)/C=C/c1cccc(C(F)(F)F)c1	WT yeast gro inh 58
O=C(N/N=C/c1ccccc1)c1cc(-c2ccc3c(c2)OCO3)n[nH]1	NR3A LBD binder 26.2
CCOC(=O)c1c(S(=O)(=O)N2c3ccccc3CC2C)c(C)n(C)c1C (stereo not given)	none (no result: CHOP inh, EBV gp42 block, WT yeast gro inh)
C=CCn1c(-c2cc(-c3ccc(C)cc3)nc3ccccc23)n[nH]c1=S	CHOP inh 70
O=[N+]([O-])c1cc(Cl)ccc1N1CCOCC1	none
Cc1ccc2c(c1)NC(=O)C(CC(=O)NCCCN1CCCCC1C)O2 (stereo not given)	none
O=C(Cn1c2ccccc2c(=O)c2ccccc21)Nc1cccc(F)c1	CHOP inh 76.7
O=C(C[n+]1cccc(NC(=O)c2ccccc2)c1)c1cccc([N+](=O)[O-])c1	none
COc1ccc(CN2CCN(CC(O)Cn3c4ccccc4c4ccccc43)CC2)cc1 (stereo not given)	none
CCN(CC)S(=O)(=O)c1ccc(C(=O)OCC(=O)c2ccc3c(c2)NC(=O)CO3)cc1	none
CC(=O)Nc1cc(OC(C)=O)c2nonc2c1OC(C)=O	TbMetRS inhib 28.3 (no result: CHOP inh, EBV gp42 block, WT yeast gro inh)
COc1cc(Cl)ccc1OCc1cc(C(=O)N(C)Cc2nnc(C)o2)no1	NR3A LBD binder 10 (no result: CHOP inh, EBV gp42 block, WT yeast gro inh)
C=CCN1C(=O)c2ccc(C(=O)OCC(=O)Nc3ccc(S(N)(=O)=O)cc3)cc2C1=O	NR3A LBD binder 16.8 (no result: CHOP inh, EBV gp42 block, WT yeast gro inh)
C[C@@H]1C=C(C(=O)N2CCN(Cc3ccccc3)CC2)O[C@H](OCc2ccc(CO)cc2)C1	none
CC(O)(C#CCN1CCCCC1)c1ccccc1 (stereo not given)	none
O=C1NNC(=O)C1c1ccccc1	none (no result: CHOP inh, EBV gp42 block, WT yeast gro inh)
CN1CCN(CC(O)Cn2c3ccccc3c3ccccc32)CC1 (stereo not given)	none (no result: CHOP inh, EBV gp42 block, WT yeast gro inh)
Clc1ccc(N=c2ssnc2Cl)cc1	NR3A LBD binder 14
CCCC1C2C(=O)N(c3ccccc3)C(=O)C2ON1c1ccccc1 (stereo not given)	none
CC(=O)/C=C\c1cn(-c2ncc(C(F)(F)F)cc2Cl)c2ccccc12	NR3A LBD binder 13.6
NC(=O)c1ccccc1NC(=O)Nc1ccc(F)c(Cl)c1	NR3A LBD binder 33
COC(=O)COC(=O)c1ccccc1NC(=O)c1ccccc1	WT yeast gro inh 70.6
CCC(C)n1c(=S)[nH]c2c(sc3ccc([N+](=O)[O-])cc32)c1=O (stereo not given)	WT yeast gro inh 68.1
Nc1ccc(C(=O)N/N=C/c2cn(Cc3cccc(F)c3)c3ccccc23)cc1	NR3A LBD binder 18.1 (no result: CHOP inh, EBV gp42 block, WT yeast gro inh)
Cc1ccc(-c2ccc(/C=C/C(=O)c3ccccc3)o2)cc1	none
CC(C)C(=O)NNc1nc2ccccc2s1	none
CN(C)CCCN(C(=O)c1ccc2c(c1)CCCC2)c1nc2ccc(F)cc2s1	WT yeast gro inh 87
Cc1ccc(C(=O)OCCN2CCN(c3ncc(C(F)(F)F)cc3Cl)CC2)cc1	WT yeast gro inh 67.3
Cc1cccc(N(C)C(=S)Oc2ccc3ccccc3c2)c1	WT yeast gro inh 62.2
Cn1ncc(Cl)c1C(=O)N1CCN(c2ccccc2)CC1	none (no result: CHOP inh, EBV gp42 block, WT yeast gro inh)
CCN=C1SC(C(=O)Nc2cccc(Cl)c2)CC(=O)N1CC (stereo not given)	none
CCOc1ccc(NC(=O)CN(C)C(=O)c2ccccc2SCC(=O)N2CCCC2)cc1OCC	none (no result: CHOP inh, EBV gp42 block, WT yeast gro inh)
COc1cccc(C(=O)Nc2ccc3c(c2)OC[C@H](C)N(CCc2ccccc2)C[C@@H](C)[C@@H](OC)CN(C)C3=O)c1	none (no result: CHOP inh, EBV gp42 block, NR3A LBD binder, WT yeast gro inh)
O=C(CNC(=O)Cc1ccccc1)NCC(=O)OCC(=O)c1cccc2ccccc12	NR3A LBD binder 12
